TRPC4 act: TRPC4 (mouse) channel activation; Q9QUQ5; HEK293 TRPC4beta/mu-opioid, Fluo4 calcium fluorescence; active compounds read high; B-score at 10 µM; 0.49% of 310,000 active;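 active means B-score above 5 SD of library B-scores, and initial fluorescence ratio not above library mean plus 5 SD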;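 further: positive B-score marks a calcium rise read as TRPC4 activation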
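Technique: kinetic Fluo4 calcium fluorescence; Test system: TRPC4beta and mu-opioid receptor HEK293 stable cells; Measure: B-scored integrated calcium fluorescence ratio; Benchmarks: low control buffer alone, high control maximal DAMGO; Schedule: 45 min room-temperature Fluo4 loading, 110 s read.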
TRPC4 inh: TRPC4 (mouse) channel inhibition. Q9QUQ5. HEK293 TRPC4beta/mu-opioid, DAMGO-evoked Fluo4 calcium flux; active compounds read low. B-score at 10 µM. 0.39% of 300,000 active. AID 2247;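 active means B-score over 3 SD under the library average, no early fluorescence shift, positive overall ratio signal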
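System: stable TRPC4beta/mu-opioid receptor HEK293 cells; Dosing: single-point compound dosing; Measured by: Fluo4 Ca2+ flux fluorescence; Read-out basis: per-well B score of integrated baseline-normalized Fluo4 ratio.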
TRPC6 act: mouse TRPC6 channel activation; HEK293-TRPC6 membrane potential dye fluorescence; active compounds read high; B-score at 10 µM; 0.13% of 310,000 active;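 active means B-score of the integrated fluorescence ratio above library mean plus 3 SD, and starting fluorescence ratio within library mean plus 5 SD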;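 further: higher score means more depolarization so channel activation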
Target sequence (Q61143 whole entry, looked up): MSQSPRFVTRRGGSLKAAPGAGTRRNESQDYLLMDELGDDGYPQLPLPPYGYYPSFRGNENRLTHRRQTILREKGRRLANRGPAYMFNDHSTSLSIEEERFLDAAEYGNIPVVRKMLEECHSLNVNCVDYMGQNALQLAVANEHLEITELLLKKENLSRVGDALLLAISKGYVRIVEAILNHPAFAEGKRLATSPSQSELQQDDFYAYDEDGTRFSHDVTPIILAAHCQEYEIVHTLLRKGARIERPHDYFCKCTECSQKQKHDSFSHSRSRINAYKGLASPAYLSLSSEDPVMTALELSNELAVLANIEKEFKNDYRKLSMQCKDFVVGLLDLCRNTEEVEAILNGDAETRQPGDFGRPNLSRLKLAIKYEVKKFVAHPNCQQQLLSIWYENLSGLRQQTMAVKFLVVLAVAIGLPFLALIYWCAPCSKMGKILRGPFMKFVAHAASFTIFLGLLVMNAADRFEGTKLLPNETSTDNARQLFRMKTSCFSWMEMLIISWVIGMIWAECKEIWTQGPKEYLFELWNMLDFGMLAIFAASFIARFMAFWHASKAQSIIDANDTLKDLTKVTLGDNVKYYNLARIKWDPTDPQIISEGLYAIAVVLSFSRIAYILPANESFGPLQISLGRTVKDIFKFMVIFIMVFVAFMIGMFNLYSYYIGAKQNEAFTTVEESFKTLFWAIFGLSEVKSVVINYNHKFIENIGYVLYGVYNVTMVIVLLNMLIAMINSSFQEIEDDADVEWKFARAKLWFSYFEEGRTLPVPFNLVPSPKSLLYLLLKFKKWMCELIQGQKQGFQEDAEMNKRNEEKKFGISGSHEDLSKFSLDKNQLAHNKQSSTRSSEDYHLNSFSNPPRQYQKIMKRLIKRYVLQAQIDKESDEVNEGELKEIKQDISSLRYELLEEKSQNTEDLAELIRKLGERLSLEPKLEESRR
TRPC4 PAM: TRPC4 (mouse) allosteric potentiation; Q9QUQ5; HEK293 TRPC4beta/mu-opioid, DAMGO EC20, Fluo-4 Ca2+ flux; active compounds read high; B-score at 10 µM; 0.42% of 310,000 active; AID 2227;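 active means B-score of calcium response area above 5 SD of library B-scores, with initial fluorescence ratio within 5 SD of library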;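 further: B-score of integrated fluorescence ratio over time as area under calcium response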
TRPC6 inhibitor: mouse TRPC6 channel inhibition. HEK293-TRPC6, membrane potential dye, ACh-evoked depolarization; active compounds read low. 1.1% of 310,000 active. B-score at 10 µM. Q61143;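 active means B-score under library mean minus 3 SD, initial fluorescence not abnormally high, positive integrated signal ratio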;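 further: B-score derived from integrated fluorescence ratio over the kinetic read; more negative B-score means stronger inhibition of depolarization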
* hit, by the source's call; i = inactive. Sampled rows, rich in hits. Any-hit rate of the full collection: about 2.3%.

SMILES	TRPC4 act	TRPC4 inh	TRPC6 act	TRPC4 PAM	TRPC6 inhibitor
Cc1cccc(N(C(=O)c2snc(C(N)=O)c2N)C(C(=O)NCC2CCCO2)c2ccc3ncccc3c2)c1 (stereo not given)	i	-6*	i	i	i
Oc1ccc(-c2cn3ccccc3n2)cc1O	i	i	i	i	i
OC(CNC1Cc2ccccc2C1)COc1ccc(Cl)cc1 (stereo not given)	i	i	i	i	i
CCOc1ccc(N2CC(C(=O)NNC(=O)c3ccc(Br)cc3)CC2=O)cc1 (stereo not given)	i	i	i	i	i
CC(=O)c1cccc(NC(=S)N2CCN(S(=O)(=O)c3ccccc3)CC2)c1	i	i	i	i	i
COc1ccccc1N1CCN(C(=O)c2sc3nc(C)nc(N4CCN(c5ccccn5)CC4)c3c2C)CC1	i	-7*	i	i	i
C#CCOCCOCCOCCNc1nc(N2CCN(C(=O)[C@H]([C@@H](C)CC)n3cc([C@@H](N)CO)nn3)CC2)nc(N2CCN(C(=O)[C@H]([C@@H](C)CC)n3cc([C@@H](N)Cc4ccc(O)cc4)nn3)CC2)n1	i	i	i	i	i
Cc1c(Cl)cccc1N=C(N)N=C(N)N	51*	i	i	i	i
CCOC(=O)N1CCN(C(=O)C(C)c2ccc([N+](=O)[O-])cc2)CC1 (stereo not given)	i	i	i	i	i
COc1ccc(-c2nn(-c3ccccc3)cc2CNC(C)Cn2cncn2)c(F)c1 (stereo not given)	i	i	i	i	i
O=C(N/N=C/c1ccnc2ccccc12)c1ccccc1O	i	i	i	i	i
CNCCCOc1ccc(C)cc1Br	i	i	i	14*	i
COc1ccccc1N1CCN(CCC(=O)Nc2cccc(Cl)c2)CC1	i	i	i	i	i
Nc1ccc(C(=O)C(=O)c2ccccc2)cc1	i	i	i	i	i
CCOc1ccccc1N(CC(=O)N1CCOCC1)S(=O)(=O)c1ccccc1	93*	-6*	i	i	i
Cc1onc(-c2ccccc2)c1C(=O)NCc1ccc2c(c1)OCO2	i	i	i	i	i
CCCC1C(=O)Nc2ccccc2N1C(=O)c1ccc(C(C)(C)C)cc1 (stereo not given)	i	i	i	16*	i
COc1ccc(N2CCN(S(=O)(=O)c3cn(C)cn3)CC2)cc1	i	i	i	i	i
Clc1ccc(SCCOCCN2CCCCCC2)cc1	i	i	i	i	i
CN1C(=O)c2ccccc2Sc2ccc(C(=O)O)cc21	i	i	i	i	i
CC1CCN(C(=O)CN(Cc2ccccc2)S(C)(=O)=O)CC1	i	i	i	i	i
CNc1cc(C)nc(N2CCOCC2)n1	i	i	i	i	i
Fc1cccc(Nc2c3c(nc4ccccc24)CCC3)c1	i	-7*	i	i	i
Cn1cc(CN2CCCCC2CO)c(-c2ccc(Oc3ccccc3)cc2)n1 (stereo not given)	i	-7*	i	i	i
Cc1ccc(NC(=O)C(C)OC(=O)Cc2c[nH]c3ccccc23)cc1 (stereo not given)	i	-6*	i	i	i
SMILES	TRPC4 act	TRPC4 inh	TRPC6 act	TRPC4 PAM	TRPC6 inhibitor
C=CCc1ccccc1OCC(O)CN1CCN(c2ccccc2OC)CC1 (stereo not given)	i	-6*	i	i	i
CN1CCN(c2ccc(Cl)cc2NC(=O)/C=C/c2cccc(F)c2)CC1	i	i	i	31*	i
Cc1ccn2c(=O)nc(SCC(=O)NC3CCCC3)nc2c1	i	i	i	i	i
CNC(=S)N/N=C(\C)c1ccccc1	i	i	i	i	i
N#Cc1cccc2c1-c1ccccc1/C2=N/NC(N)=O	i	-6*	i	i	i
COc1cccc(C(=S)N2CCCC2)c1OC	i	i	i	i	i
CCOC(=O)c1c(NC(=O)COC(=O)Cc2c[nH]c3ccccc23)sc(C(=O)N(C)C)c1C	175*	i	i	53*	i
Cc1ccc2[nH]c(=O)c(CN(C(=O)c3cccc([N+](=O)[O-])c3)C(C)C)cc2c1	i	i	i	i	i
COc1ccc2nc(C)c(C(N)=O)cc2c1	i	i	i	i	i
CCOC(=O)C1(CCOc2ccccc2)CCN(Cc2ccc(OC)c(O)c2)CC1	84*	i	i	i	i
O=C(N/N=C/c1sc(N2CCOCC2)nc1-c1ccccc1)c1ccc(O)cc1	i	i	i	i	i
Cc1c(Cl)cccc1NC(=O)C1CC2CCC1C2 (stereo not given)	i	i	i	i	i
O=C(/C=C/c1ccccc1Cl)N(c1ccccn1)C1CCCCC1	i	i	i	16*	i
Cc1ccc(NC2CCCN(C(=O)CSc3ccccn3)C2)cc1C (stereo not given)	i	i	i	i	i
CCOc1c(Br)cc(CNC2CCCCCCC2)cc1OC	i	-6*	i	i	i
CN1CCCN(C(=O)c2cc(-c3ccc(Cl)c(Cl)c3Cl)nc3ccccc23)CC1	52*	i	i	i	i
Cc1cc(C)c(Nc2ncnc(N)n2)c(C)c1	i	i	i	i	i
O=C(NC(=S)Nc1ccccc1)c1ccc(Br)o1	i	i	i	i	i
C=CCNC(=O)c1scc2c1CCCC2	i	i	i	i	i
Cc1ccc(NC(=O)COc2nsnc2N2CCOCC2)cc1Cl	i	i	i	i	i
Cc1cc(NC(=O)CN2CCc3ccccc3C2)nc2c1c(=O)oc1ccccc12	98*	i	i	i	i
C=CCn1c(CCNC(=O)C(C)(C)C)nc2ccccc21	146*	i	i	i	i
CC1CCC(NC(=O)c2cc3c(s2)CCCC3)CC1 (stereo not given)	i	i	i	i	i

Compound activity as filed in PubChem BioAssay.
